ChEMBL document CHEMBL1126108, “Quisqualic acid analogues: synthesis of beta-heterocyclic 2-aminopropanoic acid derivatives and their activity at a novel quisqualate-sensitized site” (J Med Chem, 1992)

How the values were obtained:
Type in all cases: functional
Rattus norvegicus [1] = species on record: Rattus norvegicus; assay: Inhibitory concentration against evoked synaptic field potential of CA1 neurons in absence of quisqualic acid from rat hippocampus
Outline: (§1)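 Transverse 500-µm hippocampal slices from 30–100-day-old male Sprague-Dawley rats, submerged in oxygenated medium at 34 °C. Field potentials evoked by stimulating the Schaffer collaterals. Compound started at a subthreshold level and doubled every 4 min until the response fell >70% or exceeded 10 mM. IC50 was interpolated from fractional peak amplitude versus log concentration. Sequence included a 16 µM L-quisqualate exposure between tests.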

Rattus norvegicus [2] = species on record: Rattus norvegicus; assay: Inhibitory concentration against evoked synaptic field potential of CA1 neurons in presence of 16 uM quisqualic acid from rat hippocampus; outline: as §1
Rattus norvegicus [3] = species on record: Rattus norvegicus; assay: Sensitization effect was determined

Work on `N[C@@H](CC1CC(=O)NC1=O)C(=O)O` (stereo in doubt; 5b) yielded an IC50 (Rattus norvegicus [1]) of 9200 µM, an IC50 (Rattus norvegicus [2]) of 6800 µM and a Sensitisation (Rattus norvegicus [3]) of 1.3.
Work on `CN1C(=O)C=C(C[C@H](N)C(=O)O)C1=O` yielded an IC50 (Rattus norvegicus [1]; Rattus norvegicus) of 95 µM, an IC50 (Rattus norvegicus [2]; Rattus norvegicus) of 6.8 µM and a Sensitisation (Rattus norvegicus [3]) of 14.
`N[C@@H](CC1=CC(=O)N(CC(=O)O)C1=O)C(=O)O` gave a Sensitisation (Rattus norvegicus [3]) of 7.7.
`N[C@H](CCP(=O)(O)O)C(=O)O` gave an IC50 (Rattus norvegicus [1]; Rattus norvegicus) of 2600 µM, an IC50 (Rattus norvegicus [2]; Rattus norvegicus) of 152 µM and a Sensitisation (Rattus norvegicus [3]) of 17.
Molecule `N[C@@H](CC1=CC(=O)NC1=O)C(=O)O` has an IC50 (Rattus norvegicus [1]; Rattus norvegicus) of 21 µM, an IC50 (Rattus norvegicus [2]; Rattus norvegicus) of 9.5 µM and a Sensitisation (Rattus norvegicus [3]) of 2.2.
Molecule `N[C@H](Cn1oc(=O)[nH]c1=O)C(=O)O` has an IC50 (Rattus norvegicus [1]; Rattus norvegicus) of 78 µM, an IC50 (Rattus norvegicus [2]; Rattus norvegicus) of 10 µM and a Sensitisation (Rattus norvegicus [3]) of 7.5.
`N[C@@H](Cn1oc(=O)[nH]c1=O)C(=O)O` [QUISQUALATE] showed an IC50 (Rattus norvegicus [1]; Rattus norvegicus) of 3.9 µM, an IC50 (Rattus norvegicus [2]; Rattus norvegicus) of 2.9 µM and a Sensitisation (Rattus norvegicus [3]) of 1.3.
In the case of `N[C@@H](CCP(=O)(O)O)C(=O)O`, the IC50 (Rattus norvegicus [1]; Rattus norvegicus) is reported as 1800 µM, the IC50 (Rattus norvegicus [2]; Rattus norvegicus) is reported as 55 µM and the Sensitisation (Rattus norvegicus [3]) is reported as 33.
With `NC(CN1CC(=O)NC1=O)C(=O)O` (configuration not stated) the IC50 (Rattus norvegicus [1]; Rattus norvegicus) was 1.4 µM, the IC50 (Rattus norvegicus [2]; Rattus norvegicus) was 0.8 µM and the Sensitisation (Rattus norvegicus [3]) was 1.7.
`N[C@@H](CC1CC(=O)NC1=O)C(=O)O` (stereo in doubt; 5a) was tested, and the IC50 (Rattus norvegicus [1]) was over 10000 µM and the IC50 (Rattus norvegicus [2]) was over 10000 µM.
